Key:
[1] = Growth inhibition of human HL-60(TB) cells incubated for 48 hrs by sulforhodamine B assay; format: functional; conditions: HL-60, 48 h
In short: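 Five-concentration, 48 h SRB screen (10-fold or ½-log dilutions from a 400× DMSO concentrate; 24 h preincubation at 37 °C, 5% CO₂; time-zero plate; A515). GI50 was solved from (Ti−Tz)/(C−Tz)×100 = 50. TGI was taken where Ti = Tz, and LC50 from (Ti−Tz)/[…].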

[2] = Growth inhibition of human SF268 cells incubated for 48 hrs by sulforhodamine B assay; format: functional; conditions: SF-268, 48 h
In short: (§1)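 Cells were plated at 5,000–40,000 per well according to doubling time and preincubated 24 h at 37 °C in 5% CO2; time-zero plates were then TCA-fixed. Five concentrations (10-fold or ½-log dilutions, DMSO stock) were incubated 48 h. Cells were TCA-fixed, stained with 0.4% SRB and read at 515 nm. GI50 was taken where [(Ti−Tz)/(C−Tz)]×100 = 50.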

[3] = Growth inhibition of human LOXIMVI cells incubated for 48 hrs by sulforhodamine B assay; format: functional; conditions: LOX IMVI; in short: as §1
MDA-MB-435 = test: Growth inhibition of human MDA-MB-435 cells incubated for 48 hrs by sulforhodamine B assay; format: functional; conditions: MDA-MB-435, 48 h; in short: as §1
[4] = Growth inhibition of human Hs 578T cells incubated for 48 hrs by sulforhodamine B assay; format: functional; in short: as §1
[5] = Growth inhibition of human BT549 cells incubated for 48 hrs by sulforhodamine B assay; format: functional; conditions: BT-549, 48 h
In short: (§2)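 Five-dose assay: five concentrations from 10-fold or ½-log serial dilutions. Cells are plated at 5,000–40,000 per well according to doubling time, grown 24 h, then exposed 48 h at 37 °C, 5% CO₂. Fixed with cold 50% TCA (final addition) for 60 min at 4 °C and stained with 0.4% SRB in 1% acetic acid. Bound dye is solubilized in 10 mM Tris base and read at 515 nm. GI₅₀ is where [(Ti−Tz)/(C−Tz)]×100 = 50, with a time-zero plate as Tz.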

SK-MEL-5 = test: Growth inhibition of human SK-MEL-5 cells assessed as cell growth at 10^-8 M incubated for 48 hrs by sulforhodamine B assay; format: functional; conditions: SK-MEL-5, 48 h, read-out: Activity
NCI/ADR-RES = test: Growth inhibition of human NCI/ADR-RES cells assessed as cell growth at 10^-5 M incubated for 48 hrs by sulforhodamine B assay; format: functional; conditions: read-out: Activity
786-0 = test: Growth inhibition of human 786-0 cells assessed as cell growth at 10^-5 M incubated for 48 hrs by sulforhodamine B assay; format: functional; conditions: 786-0, 48 h, read-out: Activity; in short: as §2
[6] = Growth inhibition of human Hs 578T cells assessed as cell growth at 10^-8 M incubated for 48 hrs by sulforhodamine B assay; format: functional; conditions: read-out: Activity
[7] = Growth inhibition of human HL-60(TB) cells assessed as cell growth at 10^-7 M incubated for 48 hrs by sulforhodamine B assay; format: functional; conditions: HL-60, 48 h, read-out: Activity
In short: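 Cells plated at 5,000–40,000/well according to doubling time and preincubated 24 h at 37 °C, 5% CO₂, with time-zero plates TCA-fixed. Drugs were kept as DMSO concentrates at 400× the top concentration and diluted in medium with 50 µg/ml gentamicin. Five 10-fold or ½-log dilutions were run for 48 h, followed by SRB staining and A515. Percent growth = (Ti−Tz)/(C−Tz)×100, or (Ti−Tz)/Tz×100 when Ti<Tz.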

[8] = Growth inhibition of human HOP62 cells assessed as cell growth at 10^-7 M incubated for 48 hrs by sulforhodamine B assay; format: functional; conditions: HOP-62, 48 h, read-out: Activity
[9] = Growth inhibition of human HOP92 cells assessed as cell growth at 10^-7 M incubated for 48 hrs by sulforhodamine B assay; format: functional; conditions: HOP-92, 48 h, read-out: Activity
[10] = Growth inhibition of human Hs 578T cells assessed as cell growth at 10^-5 M incubated for 48 hrs by sulforhodamine B assay; format: functional; conditions: read-out: Activity
[11] = Growth inhibition of human SNB75 cells assessed as cell growth at 10^-7 M incubated for 48 hrs by sulforhodamine B assay; format: functional; conditions: SNB-75, 48 h, read-out: Activity
M14 = test: Growth inhibition of human M14 cells assessed as cell growth at 10^-4 M incubated for 48 hrs by sulforhodamine B assay; format: functional; conditions: M14, 48 h, read-out: Activity
[12] = Growth inhibition of human UACC257 cells assessed as cell growth at 10 uM incubated for 48 hrs by sulforhodamine B assay; format: functional; conditions: UACC-257, 48 h, read-out: Activity
ACHN = test: Growth inhibition of human ACHN cells assessed as cell growth at 10^-7 M incubated for 48 hrs by sulforhodamine B assay; format: functional; conditions: read-out: Activity; in short: as §2
[13] = Growth inhibition of human UACC62 cells assessed as cell growth at 10^-6 M incubated for 48 hrs by sulforhodamine B assay; format: functional; conditions: UACC-62, 48 h, read-out: Activity
[14] = Growth inhibition of human OVCAR8 cells assessed as cell growth at 10^-6 M incubated for 48 hrs by sulforhodamine B assay; format: functional; conditions: OVCAR-8, 48 h, read-out: Activity
[15] = Growth inhibition of human SKOV3 cells assessed as cell growth at 10^-6 M incubated for 48 hrs by sulforhodamine B assay; format: functional; conditions: SK-OV-3, 48 h, read-out: Activity
Albumin = Albumin (Bos taurus, UniProt P02769); test: Binding affinity to bovine serum albumin assessed as binding constant in absorption spectra by Benesie-Hildebrand plot analysis; format: ADME; conditions: cattle, isolated protein
Sequence of Albumin (P02769 whole entry): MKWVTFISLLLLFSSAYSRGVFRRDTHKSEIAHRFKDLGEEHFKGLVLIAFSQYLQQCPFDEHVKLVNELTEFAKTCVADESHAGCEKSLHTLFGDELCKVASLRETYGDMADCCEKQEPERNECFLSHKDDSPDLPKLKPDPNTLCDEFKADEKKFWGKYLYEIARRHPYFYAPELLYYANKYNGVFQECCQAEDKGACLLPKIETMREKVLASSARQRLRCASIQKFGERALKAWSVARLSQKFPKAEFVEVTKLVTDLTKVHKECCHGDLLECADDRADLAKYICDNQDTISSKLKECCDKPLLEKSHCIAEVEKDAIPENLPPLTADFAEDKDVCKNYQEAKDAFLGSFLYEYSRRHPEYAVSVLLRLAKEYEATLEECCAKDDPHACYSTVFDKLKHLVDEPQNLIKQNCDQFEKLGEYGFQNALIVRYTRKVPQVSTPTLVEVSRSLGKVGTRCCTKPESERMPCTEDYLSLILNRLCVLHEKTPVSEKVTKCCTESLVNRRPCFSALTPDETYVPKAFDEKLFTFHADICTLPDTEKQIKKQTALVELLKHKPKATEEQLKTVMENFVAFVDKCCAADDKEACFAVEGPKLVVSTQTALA
In short: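 BSA, 10 µM, in 0.1 M phosphate buffer pH 7.4, titrated with compound (0–20 µM per the figure; diluted from 10⁻³ mol L⁻¹ DMSO stocks). Run at 300 K in a 1 cm quartz cell. UV spectra taken 200–800 nm after 5 min equilibration; fluorescence excited at 280 nm, emission 351 nm, slit 10 nm. K is the intercept/slope ratio of a linear fit of 1/(A₀−A) or 1/(F₀−F) vs 1/[compound].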

[16] = read-out: LC50 (the source's name)
[17] = read-out: pLC50 (the source's name) (converted)

Work on `c1ccc(-c2nc(Nc3ccc(-c4nc5ccccc5[nH]4)cc3)nc(N3CCOCC3)n2)cc1` yielded a GI50 ([1]; read-out: GI50) of 0.031 µM, an LC50 ([1]; read-out: LC50) of 31.2 µM and a TGI ([1]; read-out: TGI) of 0.601 µM. The GI50 ([1]; read-out: pGI50 (converted)) was 0.0309 µM, the LC50 ([1]; read-out: pLC50 (converted)) was 30.9 µM and the TGI ([1]; read-out: pTGI (converted)) was 0.603 µM. For the same molecule, the GI50 ([2]; read-out: GI50) was 1.64 µM, the CC50 [2, 16] was 6.39 µM and the TGI ([2]; read-out: TGI) was 3.24 µM. For the same molecule, the GI50 ([2]; read-out: pGI50 (converted)) was 1.62 µM, the CC50 [2, 17] was 6.46 µM and the TGI ([2]; read-out: pTGI (converted)) was 3.24 µM. For the same molecule, the GI50 ([3]; read-out: GI50) was 0.489 µM, the TGI ([3]; read-out: TGI) was 2.12 µM and the GI50 ([3]; read-out: pGI50 (converted)) was 0.49 µM. For the same molecule, the TGI ([3]; read-out: pTGI (converted)) was 2.14 µM, the GI50 (MDA-MB-435; read-out: GI50) was 1.76 µM and the CC50 (MDA-MB-435; [16]) was 6.11 µM. It also gave a TGI (MDA-MB-435; read-out: TGI) of 3.28 µM, a GI50 (MDA-MB-435; read-out: pGI50 (converted)) of 1.78 µM and a CC50 (MDA-MB-435; [17]) of 6.17 µM. For the same molecule, the TGI (MDA-MB-435; read-out: pTGI (converted)) was 3.31 µM, the GI50 ([4]; read-out: GI50) was 1.89 µM and the CC50 [4, 16] was greater than 100 µM. The TGI ([4]; read-out: TGI) was 6.04 µM, the GI50 ([4]; read-out: pGI50 (converted)) was 1.91 µM and the CC50 [4, 17] was greater than 100 µM. The TGI ([4]; read-out: pTGI (converted)) was 6.03 µM, the GI50 ([5]; read-out: GI50) was 1.98 µM and the CC50 [5, 16] was 7.68 µM. The TGI ([5]; read-out: TGI) was 3.9 µM, the GI50 ([5]; read-out: pGI50 (converted)) was 2 µM and the CC50 [5, 17] was 7.76 µM. For the same molecule, the TGI ([5]; read-out: pTGI (converted)) was 3.89 µM, the growth at 0.01 µM (SK-MEL-5) was 101% and the growth at 10 µM (NCI/ADR-RES) was -28%. It also gave a growth at 10 µM (786-0) of -88%, a growth at 0.01 µM [6] of 94% and a growth at 0.1 µM [7] of 26%. It also gave a growth at 0.1 µM [8] of 93%, a growth at 0.1 µM [9] of 107% and a growth at 10 µM [10] of -22%. It also gave a growth at 0.1 µM [11] of 96%, a growth at 100 µM (M14) of -79% and a growth at 10 µM [12] of -56.4%. For the same molecule, the growth at 0.1 µM (ACHN) was 92%, the growth at 1 µM [13] was 84% and the growth at 1 µM [14] was 89%. For the same molecule, the growth at 1 µM [15] was 104% and the K (Albumin) was 1.2 ×10⁵ /M.

`Fc1ccc(-c2nc(Nc3ccc(-c4nc5ccccc5[nH]4)cc3)nc(N3CCOCC3)n2)cc1` gave a GI50 ([1]; read-out: GI50) of 1.94 µM, an LC50 ([1]; read-out: LC50) greater than 100 µM and a TGI ([1]; read-out: TGI) of 5.67 µM. The GI50 ([1]; read-out: pGI50 (converted)) was 1.95 µM, the LC50 ([1]; read-out: pLC50 (converted)) was greater than 100 µM and the TGI ([1]; read-out: pTGI (converted)) was 5.62 µM. It also gave a GI50 ([2]; read-out: GI50) of 2.82 µM, a CC50 [2, 16] greater than 100 µM and a TGI ([2]; read-out: TGI) of 26.5 µM. It also gave a GI50 ([2]; read-out: pGI50 (converted)) of 2.82 µM, a CC50 [2, 17] greater than 100 µM and a TGI ([2]; read-out: pTGI (converted)) of 26.3 µM. The GI50 ([3]; read-out: GI50) was 1.78 µM, the TGI ([3]; read-out: TGI) was 3.59 µM and the GI50 ([3]; read-out: pGI50 (converted)) was 1.78 µM. For the same molecule, the TGI ([3]; read-out: pTGI (converted)) was 3.63 µM, the GI50 (MDA-MB-435; read-out: GI50) was 1.94 µM and the TGI (MDA-MB-435; read-out: TGI) was 4.04 µM. The GI50 (MDA-MB-435; read-out: pGI50 (converted)) was 1.95 µM, the TGI (MDA-MB-435; read-out: pTGI (converted)) was 4.07 µM and the GI50 ([4]; read-out: GI50) was 1.76 µM. It also gave a CC50 [4, 16] greater than 100 µM, a TGI ([4]; read-out: TGI) of 6.96 µM and a GI50 ([4]; read-out: pGI50 (converted)) of 1.78 µM. The CC50 [4, 17] was greater than 100 µM, the TGI ([4]; read-out: pTGI (converted)) was 6.92 µM and the GI50 ([5]; read-out: GI50) was 1.74 µM. The TGI ([5]; read-out: TGI) was 4.07 µM, the GI50 ([5]; read-out: pGI50 (converted)) was 1.74 µM and the TGI ([5]; read-out: pTGI (converted)) was 4.07 µM. The growth at 0.01 µM (SK-MEL-5) was 98%, the growth at 10 µM (NCI/ADR-RES) was 10% and the growth at 10 µM (786-0) was -70%. The growth at 0.01 µM [6] was 95%, the growth at 0.1 µM [7] was 79% and the growth at 0.1 µM [8] was 97%. It also gave a growth at 0.1 µM [9] of 104%, a growth at 10 µM [10] of -13% and a growth at 0.1 µM [11] of 89%. It also gave a growth at 100 µM (M14) of -80%, a growth at 10 µM [12] of -27.6% and a growth at 0.1 µM (ACHN) of 95%. The growth at 1 µM [13] was 86%, the growth at 1 µM [14] was 101% and the growth at 1 µM [15] was 101%. The K (Albumin) was 1 ×10⁵ /M.

Source: ChEMBL document CHEMBL3808334, “Synthesis and in vitro evaluation of novel triazine analogues as anticancer agents and their interaction studies with bovine serum albumin” (Eur J Med Chem, 2016)
